The series is described as follows: Toxicity liver stage against HepG2, at 10uM. The settings on record: human, HepG2-A16-CD81EGFP cells; read-out: INHIBITION
The class given is cell-based. Also noted: test concentration 10 uM, cell line HepG2-A16-CD81EGFP. Summed up:
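Uninfected HepG2-A16-CD81EGFP cells, 3 × 10^3 per well, 1536-well, plated on prespotted compound at 10 μM final, parasite-free screening media added to match infected plates; puromycin 10 μM positive, DMSO 0.5% negative; run in parallel with 48 h PbLuc assay at 37 °C, 5% CO2; viability by CellTiter-Glo luminescence, normalized to controls.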
On to `c1ccc(-c2nnc(CNC3CCCN(c4cccnn4)C3)o2)cc1` (stereo unspecified), for which the cytotoxicity at 10 µM was -9.45%.

With `O[C@H]1CN(Cc2ccc3c(c2)OCCO3)CC[C@@]12CCCO2`, the cytotoxicity at 10 µM was -2.92%.

Consider `Cc1noc(NC(=O)c2ccc(Br)o2)n1`, for which the cytotoxicity at 10 µM is -3.75%.

As to `CCc1c(C)nn(C)c1NC(=O)N1CCCOC(Cn2cccn2)C1` (stereo unspecified), the cytotoxicity at 10 µM is -8.14%. Under `CCC(CC)CN1CCCn2nc(CNC(=O)COC)cc2C1` stands 2.66%; under `Cc1nc(-c2cc(F)c3c(c2)CC(CN)O3)c[nH]1` (stereo unspecified), 9.15%. With `CCn1nc(CNC(=O)C2CC(=O)N(C3CCCC3)C2)c2ccccc21` (stereo unspecified), the cytotoxicity at 10 µM is -25.8%.

With `COc1cc(C(C)=O)ccc1OC12CCCN(CC1)C2` (stereo unspecified), the cytotoxicity at 10 µM worked out at 10.2%. With `CCCNC(=O)c1cc(OC)c(OC)cc1N(C)S(C)(=O)=O`, the cytotoxicity at 10 µM is -5.18%. Under `COc1ccccc1C1(CNc2nnc(C)c(C)c2C#N)CCCC1` stands 34.4%; under `CN(Cc1ccccc1-n1cccn1)C[C@@H]1CCCN2CCCC[C@H]12`, -8.2%.

In the case of `CCOCc1cccc(NCc2c[nH]nc2-c2cccnc2)c1`, the cytotoxicity at 10 µM is -3.9%. Under `CC(C)COC(=O)N1CC(=O)N(CCCc2ccccc2)CC(O)C1` (stereo unspecified) stands 0.853%.

On to `Cc1noc(-c2ccnc(Oc3ccccc3CN3CCCCC3)c2)n1`, for which the cytotoxicity at 10 µM is -1.76%. The same measure for `Cc1ccc(C(=O)NCc2ccc(N3CCNC(=O)C3)c(F)c2)cc1`: -3.31%. The same measure for `Cc1ccc(-c2noc([C@@H]3C[C@H](NC(=O)CC(C)(C)C)CN3C)n2)cc1`: 7.35%.

`CCCc1nc(C)cc(N2Cc3cnn(CCO)c3C2)n1`: the cytotoxicity at 10 µM was -129%. Under `CC(C(=O)N1CCCN(c2ncccc2C#N)CC1)n1ccnc1` (stereo unspecified) stands -2.6%; under `Cc1nn(C)c(Cl)c1C1CCCN1CC(=O)Nc1cccnc1` (stereo unspecified), -17.2%. The same measure for `N[C@@H]1CC[C@H](C(=O)NCCc2nc(-c3ccccc3)cs2)C1`: -11.3%. The same measure for `CCOc1ncccc1C(=O)NC1CCCN(c2ncccn2)C1` (stereo unspecified): -23.5%. Regarding `Cc1ccc(CN2CCC3(CCCN(Cc4ccc(F)c(F)c4)C3)C2)o1` (stereo unspecified), the cytotoxicity at 10 µM is 9.39%.

Regarding `Cc1cc(C(=O)NCc2cccnc2N2CCCC(O)C2)[nH]n1` (stereo unspecified), the cytotoxicity at 10 µM amounted to 4.52%. The same measure for `CC(CCN1CCCn2nc(CNS(C)(=O)=O)cc2C1)c1ccccc1` (stereo unspecified): 8.85%. Take `CCC1CN(C(=O)COc2ccc(C(=O)NC3CC3)cc2)CCO1` (stereo unspecified): the cytotoxicity at 10 µM is -4.39%. Take `COc1ccccc1-n1cc(C(=O)NCCn2nc(C)nc2C)cn1`: the cytotoxicity at 10 µM was 9.27%.

Consider `CCOc1ccc(Cl)c(C(=O)N2CCN(CCO)CC2)n1`, for which the cytotoxicity at 10 µM is -5.15%.

For the compound `CN1CCNC(Cc2ccc(-c3cccs3)cc2)C1=O` (stereo unspecified), the cytotoxicity at 10 µM was -29.3%. Under `NC(=O)C1CN(C(=O)Nc2ccccc2-c2cccs2)CCO1` (stereo unspecified) stands -4.84%; under `CC(C)C(C)(C#N)NC(=O)Cn1cc(I)cn1` (stereo unspecified), 18.1%; under `Cc1noc(CCCC(=O)NC(C)c2ccc(Cl)s2)n1` (stereo unspecified), -9.48%. Under `CCn1cc(NC(=O)NCC(C)O)cn1` (stereo unspecified) stands -4.84%; under `Cc1ncsc1C(=O)NC1CCN(Cc2ccc(C#N)cc2)CC1`, -6.46%; under `O=C(Nc1cccnc1)Nc1cccc(CN2CCC(O)CC2)c1`, -4.06%.

Turning to `COC(=O)CSc1nnc2[nH]c(=O)c3c(n12)CCCC3`, the cytotoxicity at 10 µM was -99.8%. Consider `CCC(O)CN1CCN(C(=O)c2ccn(-c3ccccc3)n2)CC1` (stereo unspecified), for which the cytotoxicity at 10 µM is -9.33%. Under `Cc1cn2c(CN(C)C(=O)c3nccnc3N)c(C)nc2s1` stands -4.12%. Under `c1cc(-c2cnc(C3CCNCC3)cn2)n[nH]1` stands -2.78%.

`CCCc1nnc(N2CCC(N3CCCCCC3)CC2)o1`: the cytotoxicity at 10 µM is -15.3%. `CN(C)c1ncccc1N(C)C(=O)Cn1cc(-c2ccccc2)nn1`: the cytotoxicity at 10 µM was -2.2%. For the compound `Cc1nn(C)c(C)c1-c1ccc(=O)n(C(C)C(=O)NC2CCCCC2)n1` (stereo unspecified), the cytotoxicity at 10 µM came out at 1.94%.

With `Cc1nc(C)c(C(=O)NCCNC(=O)Cc2ccccc2)s1`, the cytotoxicity at 10 µM was -7.89%. As for `COc1cccc(CCC(=O)N2CCN(CC(C)(C)O)CC2)c1`, the cytotoxicity at 10 µM was -8.39%.

Take `CC(C)CCNc1nnc(C(C)C)s1`: the cytotoxicity at 10 µM is -10.6%. Take `CN(C)c1nc(N2CCCC2)nc2c1CCN(Cc1nccn1C)CC2`: the cytotoxicity at 10 µM is -97.2%. Under `O=S(=O)(c1c(F)cccc1F)N1CCC(Cn2cccn2)CC1` stands -11.9%; under `COc1ccc(-c2ccc(C(=O)N3CCOCC3CC(=O)O)o2)cc1` (stereo unspecified), 1.79%; under `Cc1cc(C)n(-c2cncc(N3CCN(C(=O)C(C)C)CC3)n2)n1`, -2.9%. Under `Cc1ccc(-c2cc(N)c(=O)n(C(C)C(=O)NC(C)C)n2)o1` (stereo unspecified) stands -6.69%; under `COCCC(=O)N1CCC(c2nnc(-c3ccsc3)o2)CC1`, 9.09%; under `CCn1c(C2CCCN(C(=O)C(C)(C)OC)C2)nn(CCN(C)C)c1=O` (stereo unspecified), -1.94%.

As for `Brc1csc(CNCc2nnc3n2CCC3)c1`, the cytotoxicity at 10 µM amounted to 5.63%. As to `CCSc1cc(C(=O)NC2CCN(C(=O)c3ccncc3)CC2)ccn1`, the cytotoxicity at 10 µM amounted to 5.88%.

For the compound `O=C(NCCc1cccs1)[C@H]1CO[C@H]2CCN(CC3CC3)C[C@H]2C1`, the cytotoxicity at 10 µM was -103%. The same measure for `CC(C)n1cnnc1C1CCCN(S(=O)(=O)CCCC#N)C1` (stereo unspecified): -3.46%; for `CN(C)C(=O)NC1COC2(CCN(Cc3ccc(N(C)C)cc3)CC2)C1` (stereo unspecified): -77%. Regarding `CN(C)C(=O)C1CN(Cc2cccs2)CCN(S(C)(=O)=O)C1` (stereo unspecified), the cytotoxicity at 10 µM was -33.1%. Under `Cc1ccccc1N1CCN(c2cc(N(C)C)ncn2)C(C)C1` (stereo unspecified) stands 19.7%; under `CCOc1cccc(CCNC(=O)Cc2cccc(O)c2)n1`, -5.26%; under `N#Cc1cc(Cl)ccc1N1CCN(C(=O)C2CCC2)CC1`, 10.1%. As to `CN(CC(=O)N1CCOC(CCc2ccccc2)C1)Cc1ccccn1` (stereo unspecified), the cytotoxicity at 10 µM was -1.83%. As to `O=C(O)c1cccc(C2CCCN(S(=O)(=O)N3CCOCC3)C2)c1` (stereo unspecified), the cytotoxicity at 10 µM amounted to 9.45%.

As to `Cc1csc(CN(C)c2cc(C)nc3c(C)c(C)nn23)n1`, the cytotoxicity at 10 µM is -2.96%.

With `O=c1[nH]c(-c2ccccn2)nc2c1CCN(S(=O)(=O)N1CCCC1)C2`, the cytotoxicity at 10 µM was determined as 8.85%. The same measure for `COCCN1C(=O)[C@@H]2CC[C@H]1CN(S(=O)(=O)c1ccc(C#N)cc1)C2`: -2.59%. `COC1(CNS(=O)(=O)c2ccccc2Br)CCSC1` (stereo unspecified): the cytotoxicity at 10 µM is -8.26%.

Regarding `Cc1cccc(C)c1NC(=O)c1cccc(CN2CCCC2C)c1` (stereo unspecified), the cytotoxicity at 10 µM was 4.73%. Under `CCS(=O)(=O)CC(=O)Nc1cc(-c2cccc(F)c2F)n[nH]1` stands 10.7%. Under `CN1CCN(Cc2ccc(-c3ccc(-c4ccn[nH]4)cc3)nc2)CC1` stands 3.61%.

As to `c1cc(C2CN(C3CCCC3)C2)n[nH]1`, the cytotoxicity at 10 µM was 4%. The same measure for `O=C(Cc1csc(-c2ncccn2)n1)N1CCN2CCCCC2C1` (stereo unspecified): 7.94%; for `Cc1ccc(OCC(C)NS(C)(=O)=O)cc1` (stereo unspecified): 14.8%. The same measure for `Cc1cccc(CNC(=O)Nc2ccn(CCN(C)C)n2)c1`: -4.47%; for `CS(=O)(=O)C1CCN(S(=O)(=O)c2ccc(F)c(F)c2)CC1`: -10.4%. With `Cc1nnc(N2CC[C@H]3O[C@H](C(=O)NCc4ccccn4)CC[C@H]32)s1`, the cytotoxicity at 10 µM is -66.4%. The same measure for `CCc1nnc(N2CCN(CCc3ccccc3)C(=O)C2)o1`: -1.01%.

For the compound `CC(C)NC(=O)N1CCN2C(=O)N(Cc3ccc(F)cc3)C[C@H]2C1`, the cytotoxicity at 10 µM is 0.88%.

`CC(C)=CCCN1CCN(C)C2(CCC(=O)N(C)CC2)C1` (stereo unspecified): the cytotoxicity at 10 µM is -54%. The same measure for `CC(C)(NCc1cccc(C#N)c1)c1ccc2c(c1)OCO2`: 3.34%; for `O=S(=O)(NCC(O)c1ccc(C(F)(F)F)cc1)C1CC1` (stereo unspecified): -6.9%. Consider `Cn1cc(C2CC(=O)NC23CCN(Cc2nccs2)CC3)cn1` (stereo unspecified), for which the cytotoxicity at 10 µM was determined as 1.06%. Under `Oc1cc(C2CCCCN2Cc2cccs2)nc(-c2ccncc2)n1` (stereo unspecified) stands 7.78%.

With `O=C1N(CCC2CCCCC2)CCCC1(O)CNCCc1ccccc1` (stereo unspecified), the cytotoxicity at 10 µM is -8.92%.

With `Cc1ccc(CN2CCN(c3ncccc3C(N)=O)CC2CCO)cc1` (stereo unspecified), the cytotoxicity at 10 µM is -13.3%. Under `Cc1nc(C)n(CC2CCCCN2CC(=O)Nc2nnc(C)s2)n1` (stereo unspecified) stands -10.6%. The same measure for `OC1CCN(c2ccc(CNc3nc4ccccc4o3)cc2F)CC1`: 0.833%. Under `Cc1cccc2nc(C(=O)N3CCCC[C@]4(C)NC(=O)CC[C@H]34)cn12` stands -13.7%. Regarding `CC(=O)NCCNc1cc(C)nc2cc(C)nn12`, the cytotoxicity at 10 µM is -6.91%.

In the case of `CC(C)Nc1nc2c(c(NC3CC3)n1)CN(C(=O)c1ccncc1)CC2`, the cytotoxicity at 10 µM is -2.29%. The same measure for `COc1cc(OC)cc(C(=O)NCCCNc2ncccn2)c1`: -11.1%; for `COc1ccc(SC(C)C(=O)N2CCC(NC(=O)C3CC3)CC2)cc1` (stereo unspecified): -9.11%; for `Cc1n[nH]c(C)c1-c1cnc(CC2CCN(C(C)C)CC2)cn1`: 22.3%. Under `CS(=O)(=O)N1CCC(CSc2ccccc2)C1` (stereo unspecified) stands 1.58%. For the compound `CC[C@@H](C)[C@@H](N)C(=O)Nc1cccc(-c2cnc(N(C)CCO)nc2)c1`, the cytotoxicity at 10 µM is -5.89%. On to `Cn1cc(NC(=O)c2cccc(-n3cnnn3)c2)cn1`, for which the cytotoxicity at 10 µM is 5.39%.

Turning to `NC(=O)CS(=O)(=O)Cc1cc(Cl)c2c(c1)OCCCO2`, the cytotoxicity at 10 µM is -0.463%.

For the origin of these results see ChEMBL document CHEMBL4513216, “Probing the Open Global Health Chemical Diversity Library for Multistage-Active Starting Points for Next-Generation Antimalarials” (ACS Infect Dis, 2020).
